Assay results published in ChEMBL document CHEMBL3875205, “Macrocyclic MEK1/2 inhibitor with efficacy in a mouse model of cardiomyopathy caused by lamin A/C gene mutation” (Bioorg Med Chem, 2017).
Active and inactive are the calls of the source. The rule behind the calls is not given here.

How the values were obtained:
[1] = Cardioprotective activity in LmnaH222P/H222P mouse model of cardiomyopathy assessed as reduction in Myl7 mRNA expression in heart at 6 mg/kg/day, po administered 6 days per week via gavage starting from 14 weeks of age up to 20 weeks of age by qRT-PCR method relative to placebo treated control; format: functional, organism-based
Outline: (§1)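 Hearts from male Lmna H222P/H222P mice gavaged 6 days/week, weeks 14–20, with vehicle or 3 or 6 mg/kg/day. Real-time RT-PCR with SYBR green and 200 nM of each primer; 95°C 2 min, then 50 cycles of 95°C 30 s and 62°C 30 s. ΔΔCT method normalized to Gapdh; fold change versus placebo (n = 5, 5, 6).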

[2] = Cardioprotective activity in LmnaH222P/H222P mouse model of cardiomyopathy assessed as heart rate at 6 mg/kg/day, po administered 6 days per week via gavage starting from 14 weeks of age up to 20 weeks of age by echocardiographic method (reference value: 502.73 +/- 0.46 bpm); format: functional, organism-based
[3] = (§2) Cardioprotective activity in LmnaH222P/H222P mouse model of cardiomyopathy assessed as left ventricular fractional shortening at 3 mg/kg/day, po administered 6 days per week via gavage starting from 14 weeks of age up to 20 weeks of age by echocardiographic method (reference value: 16.36 +/- 1.08%); format: functional, organism-based; settings: Heart
Mus musculus [4] = test: In vivo inhibition of MEK1/2 in LmnaH222P/H222P mouse model of cardiomyopathy assessed as reduction in ERK1/2 phosphorylation in liver at 3 to 6 mg/kg/day, po administered 6 days per week via gavage starting from 14 weeks of age up to 20 weeks of age by immunoblot method; format: functional, organism-based
Outline: (§3)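 Heart, liver and quadriceps from male mutant mice gavaged 3 or 6 mg/kg/day (weeks 14–20) were homogenized for protein. Proteins were run on SDS-PAGE, transferred to nitrocellulose and probed for phospho- and total ERK1/2 with HRP secondaries and chemiluminescence. Scanned blots were quantified as the pERK1/2 to total ERK1/2 ratio; n = 3, means ± SE.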

[5] = Cardioprotective activity in LmnaH222P/H222P mouse model of cardiomyopathy assessed as reduction in Nppa mRNA expression in heart at 3 to 6 mg/kg/day, po administered 6 days per week via gavage starting from 14 weeks of age up to 20 weeks of age by qRT-PCR method relative to placebo treated control; format: functional, organism-based; outline: as §1
Mus musculus [6] = test: In vivo inhibition of MEK1/2 in LmnaH222P/H222P mouse model of cardiomyopathy assessed as reduction in ERK1/2 phosphorylation in quadriceps muscle at 6 mg/kg/day, po administered 6 days per week via gavage starting from 14 weeks of age up to 20 weeks of age by immunoblot method; format: functional, organism-based; outline: as §3
[7] = Cardioprotective activity in LmnaH222P/H222P mouse model of cardiomyopathy assessed as heart rate at 3 mg/kg/day, po administered 6 days per week via gavage starting from 14 weeks of age up to 20 weeks of age by echocardiographic method (reference value: 502.73 +/- 0.46 bpm); format: functional, organism-based
[8] = as §2, with “end systolic diameter” for “fractional shortening”, “6” for “3”, “3.32” for “16.36”, “0.1 millimeter)” for “1.08%)”; format: functional, organism-based; settings: Heart
[9] = (§4) Cardioprotective activity in LmnaH222P/H222P mouse model of cardiomyopathy assessed as left ventricular fractional shortening at 6 mg/kg/day, po administered 6 days per week via gavage starting from 14 weeks of age up to 20 weeks of age by echocardiographic method (reference value: 16.36 +/- 1.08%); format: functional, organism-based; settings: Heart
[10] = as §2, with “end systolic diameter” for “fractional shortening”, “3.32” for “16.36”, “0.1 millimeter)” for “1.08%)”; format: functional, organism-based; settings: Heart
[11] = target: T1, Dual specificity mitogen-activated protein kinase kinase; MEK1/2 (Homo sapiens, UniProt P36507+Q02750); test: Inhibition of MEK1/2 in HEK293 cells assessed as reduction in ERK1/2 phosphorylation at 0.001 to 1 uM after 24 hrs by immunoblot method; format: cell-based
T1 sequence (P36507 whole entry, looked up): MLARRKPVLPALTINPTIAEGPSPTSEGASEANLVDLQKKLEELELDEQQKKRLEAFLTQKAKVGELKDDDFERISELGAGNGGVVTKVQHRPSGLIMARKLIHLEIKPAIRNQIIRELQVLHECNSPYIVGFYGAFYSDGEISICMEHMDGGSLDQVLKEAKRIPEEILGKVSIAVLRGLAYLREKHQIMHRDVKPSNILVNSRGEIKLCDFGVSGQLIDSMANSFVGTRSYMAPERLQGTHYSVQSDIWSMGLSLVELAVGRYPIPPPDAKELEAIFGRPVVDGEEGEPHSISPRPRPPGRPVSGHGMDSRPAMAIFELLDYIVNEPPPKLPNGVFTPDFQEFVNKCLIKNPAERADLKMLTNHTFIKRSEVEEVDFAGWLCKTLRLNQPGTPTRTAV
T1 sequence (Q02750 whole entry, looked up): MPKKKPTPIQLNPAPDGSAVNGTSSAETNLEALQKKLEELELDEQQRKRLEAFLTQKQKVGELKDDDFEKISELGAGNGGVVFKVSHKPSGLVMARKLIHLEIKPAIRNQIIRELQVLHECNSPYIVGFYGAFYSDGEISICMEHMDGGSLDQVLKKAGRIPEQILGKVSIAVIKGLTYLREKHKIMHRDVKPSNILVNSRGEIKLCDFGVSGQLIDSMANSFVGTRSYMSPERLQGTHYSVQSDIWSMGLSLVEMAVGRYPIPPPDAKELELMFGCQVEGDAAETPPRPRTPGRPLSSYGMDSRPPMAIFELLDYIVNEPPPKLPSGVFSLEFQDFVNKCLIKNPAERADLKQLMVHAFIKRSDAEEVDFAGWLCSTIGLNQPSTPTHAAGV
Outline: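 HEK-293 cells were grown in DMEM with 10% FBS, seeded at 5.0×10^5 per well and grown 24 h. After rinsing, they were exposed 24 h to serial dilutions from 1 to 0.001 µM final, or to Cremophor EL/saline vehicle. Cells were then washed with PBS, extracted and immunoblotted for phospho- and total ERK1/2.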

Mus musculus [12] = test: In vivo inhibition of MEK1/2 in LmnaH222P/H222P mouse model of cardiomyopathy assessed as reduction in ERK1/2 phosphorylation in heart at 3 to 6 mg/kg/day, po administered 6 days per week via gavage starting from 14 weeks of age up to 20 weeks of age by immunoblot method; format: functional, organism-based; outline: as §3
Mus musculus [13] = test: (§5) In vivo inhibition of MEK1/2 in LmnaH222P/H222P mouse model of cardiomyopathy assessed as reduction in ERK1/2 activation-mediated muscular dystrophy by measuring inhibition of serum creatine phosphokinase activity at 6 mg/kg/day, po administered 6 days per week via gavage starting from 14 weeks of age up to 20 weeks of age; format: functional, organism-based
Outline: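 Serum from male Lmna H222P/H222P mice gavaged with vehicle or 3 or 6 mg/kg/day from 14 to 20 weeks of age was assayed for creatine phosphokinase activity. Means ± SE, n = 10 per group.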

[14] = as §2, with “end diastolic diameter” for “fractional shortening”, “3.96” for “16.36”, “0.08 millimeter)” for “1.08%)”; format: functional, organism-based; settings: Heart
[15] = as §4, with “end diastolic diameter” for “fractional shortening”, “3.96” for “16.36”, “0.08 millimeter)” for “1.08%)”; format: functional, organism-based; settings: Heart
Mus musculus [16] = test: as §5, with “increase in forelimb grip fatigue index” for “inhibition of serum creatine phosphokinase activity”; format: functional, organism-based
Outline: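 Forelimb grip strength was tested by an investigator blind to treatment on two consecutive days and normalized to body mass. Fatigue index = (C+D)/(A+B), where A–D are sums of pulls 1–3, 4–6, 10–12 and 13–15; a value of 1 means no fatigue. Mice were gavaged from weeks 14–20; n = 7 placebo, 6 treated.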

[17] = Cardioprotective activity in LmnaH222P/H222P mouse model of cardiomyopathy assessed as reduction in myocardial fibrosis administered 6 days per week via oral gavage starting from 14 weeks of age up to 20 weeks of age by masson trichrome staining based assay; format: functional, tissue-based; settings: Heart
Outline: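 Left ventricles from male mutant mice dosed 3 or 6 mg/kg/day by gavage (weeks 14–20) were fixed in 4% formaldehyde for 48 h, paraffin-embedded, cut at 5 μm and stained with Masson trichrome. Graded 0–4 for vacuolation and fibrosis: 0–2 no fibrosis with none, mild or moderate vacuolation; 3 mild fibrosis; 4 severe fibrosis. n = 5, 5, 6.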

[18] = target: T1, Dual specificity mitogen-activated protein kinase kinase; MEK1/2; test: Inhibition of MEK1/2 in human HT-29 cells assessed as reduction in cell proliferation after 72 hrs by CellTiter-Glo assay; format: cell-based
Outline: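 HT-29 cells were plated at 2,000/well in DMEM or RPMI with 10% FBS and left overnight at 37°C, 5% CO2. Medium was replaced with compound at 3-fold dilutions from 3.3 µM to 4.5 nM. After 72 h, viability was read by CellTiter-Glo luminescence and IC50 calculated.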

O=S1(=O)Nc2c(cc(F)c(F)c2Nc2ccc(I)cc2F)OCC(O)C(O)CC12CC2 (single isomer, unassigned; form 1)
Activity [1]: Active
Activity [2]: 502 bpm
Activity [3]: 19.4%
inhibition (Mus musculus [4]): Active
Activity [5]: Active
inhibition (Mus musculus [6]): Active
Activity [7]: 504 bpm
Activity [8]: 3.02 mm
Activity [9]: 20.6%
Activity [10]: 3.24 mm
inhibition [11]: Active
inhibition (Mus musculus [12]): Active
inhibition (Mus musculus [13]): Active
Activity [14]: 4 mm
Activity [15]: 3.77 mm
inhibition (Mus musculus [16]): Active
Activity [17]: Dose-dependent effect

O=S1(=O)Nc2c(cc(F)c(F)c2Nc2ccc(I)cc2F)OCC(O)C(O)CC12CC2 (single isomer, unassigned; form 2)
IC50 [18]: 400 nM
